Measured values taken from ChEMBL document CHEMBL1141261, “Eremophilane sesquiterpenes from Ligularia macrophylla” (J Nat Prod, 2007).
Values after ≈ are worked out from the molar mass of the structure shown.

Experiments:
A549 = experiment: Cytotoxicity against human A549 cells; type: functional, cell-based
Summary of the method: (§1)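 Test samples were dissolved in DMSO and diluted into culture medium to a final DMSO level of ≤1% (v/v). Human lung carcinoma A-549 and breast adenocarcinoma MCF-7 lines were used. Cell culture and the remaining steps followed an earlier published protocol.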

MCF7 = experiment: Cytotoxicity against human MCF7 cells; type: functional, cell-based; summary of the method: as §1

SMILES | EC50 (A549) [µg/mL] | EC50 (MCF7) [µg/mL]
C/C=C(/CO)C(=O)O[C@@H]1c2c(C)coc2C[C@@]23O[C@@H]2CC[C@H](C)[C@@]13C | > 20 | 17.3 (≈ 49.9 µM)
CC(C=O)C1=C[C@@]2(C)C(=CC1=O)[C@H](O)CC[C@@H]2C (mixture of isomers) | 18.4 | > 20
Cc1coc2cc3c(c(C)c12)[C@@H](C)CC[C@@H]3O | 13.8 (≈ 59.9 µM) | 15.2 (≈ 66 µM)
Cc1cc2c(C)coc2cc1[C@H](C)CCC=O | 10 (≈ 43.4 µM) | > 20
C/C=C(/C)C(=O)O[C@H]1c2c(C)coc2C[C@H]2C(=O)CC[C@H](C)[C@]21C | ≥ 20 | ≥ 20
C/C=C(/C)C(=O)O[C@@H]1c2c(C)coc2C[C@]23O[C@H]2CC[C@H](C)[C@@]13C | 9.4 (≈ 28.4 µM) | > 20
Cc1cc2c(C)coc2c2c1CCCC2C (stereo not drawn) [FARFUGIN A] | 10.9 (≈ 50.9 µM) | 13.6 (≈ 63.5 µM)
Cc1coc2cc3c(c(C)c12)[C@@H](C)CCC3=O | 11.9 (≈ 52.1 µM) | 15.2 (≈ 66.6 µM)
Cc1coc2c1[C@@H](O)[C@]1(C)[C@@H](C)CC[C@@H]3O[C@@]31C2 | ≥ 20 | ≥ 20
